The record followed here is ChEMBL document CHEMBL3352101, “Synthesis and inhibitory activity on hepatitis C virus RNA replication of 4-(1,1,1,3,3,3-hexafluoro-2-hydroxy-2-propyl)aniline analogs” (Bioorg Med Chem Lett, 2014).

Series [1] can be described thus: Cytotoxicity against human Li23 cells by WST assay.
Series [2] has as its system Hepatitis C virus. Kind of series: Inhibition of HCV RNA replication in human Li23 cells (ORL8 system) by renilla luciferase reporter gene based replication assay. It counts as functional, organism-based, Hepacivirus hominis.
The nature of series [3]: Selectivity index, ratio of CC50 against human Li23 cells to EC50 against HCV RNA replication in human Li23 cells. The procedure, abridged:
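SI was calculated as CC50/EC50. CC50 in Li23 cells came from a WST-1 assay. EC50 came from the ORL8 genome-length HCV RNA Renilla luciferase replication assay. All assays were done in triplicate.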

The subject of series [4] is Hepatitis C virus. Kind of series: Inhibition of HCV RNA replication in human Li23 cells (ORL8 system) at 5 uM in presence of 10 to 200 uM vitamin E by renilla luciferase reporter gene based replication assay. To be noted: Hepacivirus hominis. It counts as functional, organism-based. The method, boiled down:
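Genome-length HCV RNA replication was measured by Renilla luciferase in ORL8 (Li23) cells. Vitamin E was given at various concentrations, with the test compound absent or present at 5 µM. Assays were done in triplicate.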
(In general: Reporter assays use an easily measured gene product as a stand-in for the process of interest.)

A further series has as its system Li23. The series can be described thus: Induction of ROS generation in human Li23 cells (ORL8 system). It counts as functional, cell-based. The procedure, abridged: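 ROS production in the ORL8 genome-length HCV RNA replicon system (Li23 cells) was measured by FACS analysis at a series of compound concentrations.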
Series [5] concerns Hepatitis C virus. Kind of series: Potentiation of 1 IU/mL IFN-alpha and 6.3 uM ribavirin-induced inhibition of HCV RNA replication in human Li23 cells (ORL8 system) by renilla luciferase reporter gene based replication assay. It counts as functional, organism-based. To be noted: Hepacivirus hominis. The method, boiled down:
(§1)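 Genome-length HCV RNA replication was read by Renilla luciferase in ORL8 (Li23) cells. Increasing compound concentrations were combined with IFN-α alone (1 IU/mL) or with IFN-α plus ribavirin (1 IU/mL + 6.3 µM; 4 IU/mL + ribavirin also tested). Assays were done in triplicate.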

The subject of series [6] is Hepatitis C virus. Kind of series: Potentiation of 1 IU/mL IFN-alpha-induced inhibition of HCV RNA replication in human Li23 cells (ORL8 system) by renilla luciferase reporter gene based replication assay. The note with it: Hepacivirus hominis. It counts as functional, organism-based. The procedure, abridged:
as §1

The subject of series [7] is Hepatitis C virus. Kind of series: Inhibition of HCV RNA replication in human HuH7 cells (OR6 system) by renilla luciferase reporter gene based replication assay. It counts as functional, organism-based, Hepacivirus hominis. The note with it: Huh-7. The procedure, abridged:
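The OR6 system carries genome-length HCV RNA with a Renilla luciferase reporter in HuH-7 hepatoma cells. Replication inhibition was measured and EC50 determined from runs done in triplicate.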

Series [8] concerns Hepatitis C virus. The series can be described thus: Inhibition of HCV RNA replication in human Li23 cells (ORL8 system) in presence of 1 IU/mL IFN-alpha by renilla luciferase reporter gene based replication assay. The note with it: Hepacivirus hominis. It counts as functional, organism-based. The method, boiled down:
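Li23 human hepatoma cells carrying replicating genome-length HCV RNA with a Renilla luciferase reporter (ORL8). Test compound given at a range of concentrations together with IFN-alpha at 1 IU/mL, with a vehicle control. HCV RNA replication read as luciferase reporter activity. Assays run in triplicate.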

The term CC50 denotes the concentration that lowers cell viability or growth by half. A low value points to harm at low concentration. As a reminder, the EC50 is the concentration that produces a half-maximal response. Low values mean an effect from little substance, high ones a need for much substance.

The source made the active and inactive calls. The rule behind the calls is not given here.

In turn, `CCN(C(=O)c1ccccc1)c1ccc(C(O)(C(F)(F)F)C(F)(F)F)cc1` registered a CC50 in [1] of 19 µM. This compound displayed an EC50 in the series on Hepatitis C virus [2] of 0.78 µM. Further, the “Ratio CC50/EC50” value in series [3] was 24.
The matching figures for `COc1cccc(S(=O)(=O)N(C)c2ccc(C(O)(C(F)(F)F)C(F)(F)F)cc2)c1`: 13 µM, 2.1 µM and 6.2.
In turn, `CN(c1ccc(C(O)(C(F)(F)F)C(F)(F)F)cc1)S(=O)(=O)c1ccccc1Cl` registered a CC50 in series [1] of 15 µM. The compound also showed an EC50 in the series on Hepatitis C virus [2] of 0.17 µM. Besides, the “Ratio CC50/EC50” value in [3] amounted to 88.
The compound `CN(C(=O)Nc1ccccc1)c1ccc(C(O)(C(F)(F)F)C(F)(F)F)cc1` gave a CC50 in series [1] of over 20 µM. The compound also came in with an EC50 with Hepatitis C virus [2] of 5.7 µM.
In the case of `CN(Cc1ccccc1)c1ccc(C(O)(C(F)(F)F)C(F)(F)F)cc1`, in [1], the CC50 was determined as 13 µM. The EC50 in the series with Hepatitis C virus [2] is 3 µM. The “Ratio CC50/EC50” value in series [3] was determined as 4.3.
On the same counts, the results for `Cc1cccc(C(=O)N(C)c2ccc(C(O)(C(F)(F)F)C(F)(F)F)cc2)c1` are 20 µM, 5.8 µM and 3.4.
In series [1], `CN(c1ccc(C(O)(C(F)(F)F)C(F)(F)F)cc1)S(=O)(=O)c1ccccc1` showed a 50% cytotoxic concentration (CC50) of 16 µM. Also, the inhibition entry with Hepatitis C virus [4] is “inactive”. Besides, the EC50 with Hepatitis C virus [2] turned out to be 0.19 µM. Moreover, in the series on Hepatitis C virus [2], the IC60 stood at 5 µM. Further, the Activity result with Li23, in the series with Hepatitis C virus [5] and in the series on Hepatitis C virus [6] was “Dose-dependent effect” in each case. Besides, in [3], the “Ratio CC50/EC50” value stood at 84.
With `CN(C(=O)c1ccccn1)c1ccc(C(O)(C(F)(F)F)C(F)(F)F)cc1`, the CC50 in series [1] was over 100 µM. Moreover, the EC50 with Hepatitis C virus [2] was over 100 µM.
`CN(C(=O)c1ccccc1)c1ccc(C(OCCO)(C(F)(F)F)C(F)(F)F)cc1` displayed a CC50 in series [1] of over 20 µM. In addition, in the series with Hepatitis C virus [2], the EC50 stood at 11 µM.
On the same counts, the results for `CCCC(=O)N(C)c1ccc(C(O)(C(F)(F)F)C(F)(F)F)cc1` are over 100 µM and 3.8 µM.
On to `CN(C(=O)c1ccccc1)c1ccccc1C(O)(C(F)(F)F)C(F)(F)F`, for which the CC50 in [1] was over 20 µM. Besides, the EC50 in the series with Hepatitis C virus [2] was over 20 µM.
The compound `CN(C(=O)c1ccccc1)c1ccc(C(O)(C(F)(F)F)C(F)(F)F)cc1` gave a CC50 in series [1] of 65 µM. Besides, the EC50 in the series with Hepatitis C virus [7] is over 20 µM; in the series with Hepatitis C virus [2], 0.32 µM. In [3], the “Ratio CC50/EC50” value came to 203.
In series [1], `CN(C(=O)C12CC3CC(CC(C3)C1)C2)c1ccc(C(O)(C(F)(F)F)C(F)(F)F)cc1` had a cytotoxic concentration (CC50) of 17 µM. In addition, in the series on Hepatitis C virus [2], a half-maximal effect (EC50) was put at 1 µM. Besides, in series [3], the “Ratio CC50/EC50” value was found to be 17.
The matching figures for `Cc1ccc(C(=O)N(C)c2ccc(C(O)(C(F)(F)F)C(F)(F)F)cc2)cc1`: 26 µM, 10 µM and 2.6.
The matching figures for `CC(=O)N(C)c1ccc(C(O)(C(F)(F)F)C(F)(F)F)cc1`: 40 µM, 14 µM and 2.9.
On the same counts, the results for `Cc1cccc(S(=O)(=O)N(C)c2ccc(C(O)(C(F)(F)F)C(F)(F)F)cc2)c1` are 11 µM, 0.35 µM and 31.
`Cc1ccccc1S(=O)(=O)N(C)c1ccc(C(O)(C(F)(F)F)C(F)(F)F)cc1`: the half-maximal cytotoxic concentration (CC50) in series [1] stood at 12 µM. In addition, the EC50 in the series on Hepatitis C virus [2] is 0.36 µM. Further, in series [3], the “Ratio CC50/EC50” value came out at 33.
On the same counts, the results for `CN(C(=O)c1ccsc1)c1ccc(C(O)(C(F)(F)F)C(F)(F)F)cc1` are 44 µM, 17 µM and 2.6.
The matching figures for `Cc1ccc(S(=O)(=O)N(C)c2ccc(C(O)(C(F)(F)F)C(F)(F)F)cc2)cc1`: 15 µM, 0.44 µM and 34.
On the same counts, the results for `CN(C(=O)c1cccnc1)c1ccc(C(O)(C(F)(F)F)C(F)(F)F)cc1` are 63 µM, 45 µM and 1.4.
In series [1], `CCCN(C(=O)c1ccccc1)c1ccc(C(O)(C(F)(F)F)C(F)(F)F)cc1` returned a CC50 of 15 µM. The compound also registered an EC50 in the series on Hepatitis C virus [2] of 3.5 µM. Moreover, the “Ratio CC50/EC50” value in [3] is reported as 4.3.
The matching figures for `CN(c1ccc(C(O)(C(F)(F)F)C(F)(F)F)cc1)S(=O)(=O)c1ccccc1Br`: 9.1 µM, 0.5 µM and 18.
`CN(c1ccc(C(O)(C(F)(F)F)C(F)(F)F)cc1)S(=O)(=O)c1cccc(F)c1` displayed a CC50 in [1] of 19 µM. For the same compound, the half-maximal effective concentration (EC50) in the series with Hepatitis C virus [2] stood at 0.36 µM. Moreover, in series [3], the “Ratio CC50/EC50” value is 53.
On the same counts, the results for `CCCCC(=O)N(C)c1ccc(C(O)(C(F)(F)F)C(F)(F)F)cc1` are 26 µM, 2.3 µM and 11.
The matching figures for `CN(C(=O)C1CCCCC1)c1ccc(C(O)(C(F)(F)F)C(F)(F)F)cc1`: 20 µM, 0.23 µM and 87.
`NC(=O)c1ncn([C@@H]2O[C@H](CO)[C@@H](O)[C@H]2O)n1` [RIBAVIRIN] came in with an EC50 with Hepatitis C virus [2] of 8.7 µM. In addition, the inhibition entry in the series on Hepatitis C virus [8] is “Active”.
With `Cc1cc(N(C)C(=O)c2ccccc2)ccc1C(O)(C(F)(F)F)C(F)(F)F`, it took 87 µM to reach half-maximal cytotoxicity in series [1] (CC50). Besides, the EC50 in the series with Hepatitis C virus [2] was over 100 µM.
`O=C(c1ccccc1)N(Cc1ccccc1)c1ccc(C(O)(C(F)(F)F)C(F)(F)F)cc1`: it took 7.5 µM to reach half-maximal cytotoxicity in series [1] (CC50). Besides, a half-maximal response in the series with Hepatitis C virus [2] (EC50) required 2.9 µM. The “Ratio CC50/EC50” value in [3] stood at 2.6.
On the same counts, the results for `COc1ccc(S(=O)(=O)N(C)c2ccc(C(O)(C(F)(F)F)C(F)(F)F)cc2)cc1` are 7.9 µM, 1.4 µM and 5.6.
As to `CN(C(=O)Cc1ccccc1)c1ccc(C(O)(C(F)(F)F)C(F)(F)F)cc1`, in [1], half-maximal cytotoxicity (CC50) was put at 27 µM. In the series on Hepatitis C virus [2], this compound registered an EC50 of over 100 µM.
With `Cc1ccccc1C(=O)N(C)c1ccc(C(O)(C(F)(F)F)C(F)(F)F)cc1`, the half-maximal cytotoxic concentration (CC50) in [1] was 38 µM. Moreover, a half-maximal response in the series on Hepatitis C virus [2] (EC50) required 17 µM. For the same compound, in series [3], the “Ratio CC50/EC50” value is given as 2.2.
On the same counts, the results for `CN(C(=O)c1cccs1)c1ccc(C(O)(C(F)(F)F)C(F)(F)F)cc1` are 33 µM, 2.6 µM and 13.
In series [1], `O=C(Nc1ccc(C(O)(C(F)(F)F)C(F)(F)F)cc1)c1ccccc1` returned a cytotoxic concentration (CC50) of 12 µM. It took 4.1 µM to reach a half-maximal effect in the series on Hepatitis C virus [2] (EC50). Besides, the “Ratio CC50/EC50” value in series [3] is given as 2.9.
The matching figures for `Cc1cc(C(O)(C(F)(F)F)C(F)(F)F)ccc1N(C)C(=O)c1ccccc1`: 9 µM, 1.7 µM and 5.3.
